Series [1] can be described thus: DPPH˙ scavenging activity. The note with it: 30 min, 515 nm; tested 10–100 µg mL^−1. The procedure, abridged:
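Test compound (10–100 µg mL⁻¹) or 80% methanol control was mixed 1:2 (v/v) with DPPH solution, shaken, and kept 30 min at room temperature in the dark. Absorbance was read at 515 nm. Scavenging % = 100 × (1 − A sample/A DPPH blank). Ferulic and syringic acids served as references. Run in triplicate.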

Series [2] is described as follows: Cell viability. Type of series: cell-based. The conditions noted are these: human, HUVEC cells. The essentials: (§1)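 Caco-2 and Vero cells were grown in DMEM with 10% FBS, and HUVEC in DMEM-F12 with 10% FBS, at 37 °C and 5% CO₂. Cells were seeded at 5.000 per well 24 h before treatment. Test compound was diluted from a 100 mM DMSO stock into 1% FBS medium at 1, 10, 30, 50, 100 and 150 µM. Controls were 10% DMSO and medium alone. At 24, 48 and 72 h, cells got resazurin (0.5 mg mL⁻¹ solution) for 4 h, read at ex 560/em 590 nm. IC50 was from curve fitting.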

A short description of series [3]: Cell viability. Type of series: cell-based. The note with it: human, Caco-2 cells. The essentials: as §1
Series [4] in a line: Cell viability. Type of series: cell-based. The note with it: African green monkey, Vero cells. The procedure, abridged: as §1
For series [5] the following is noted: SO + additive at 200 ppm; for T 5 (5% mass loss) / T 10 (10% mass loss) / T 50 (50% mass loss) / T onset (decomposition temperature: onset temperature): TGA in air. The essentials: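 Thermogravimetry of sunflower oil with 200 ppm test compound: about 10 mg oil in a Pt crucible was heated from ambient to 700 °C at 5 °C min⁻¹ in air (60 mL min⁻¹), with N₂ purge on the balance. Onset temperature and temperatures at 5, 10 and 50% mass loss came from TG/DTG curves and were compared with unsupplemented oil.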

Another series is described as follows: Lipoperoxidation. The conditions noted are these: 220 °C; for Reduction in secondary oxidation (TBARS) in comparison with SOcontrol / TBARS value: SO + additive 200 ppm; for TBARS value: 30 min. The essentials: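 Sunflower oil with 200 ppm test compound was heated on a hot plate at 25, 100, 180 and 220 °C for 30 min (ramp 2 °C min⁻¹). Oil (0.5 mL) was vortexed with TBA/TCA/HCl and centrifuged 3500 rpm for 5 min. Supernatant was heated 90 °C for 15 min and read at 535 nm against an MDA curve, as nmol MDA per mL oil. Unsupplemented oil was the control. Run in triplicate.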

Series [6] can be described thus: Cytotoxic effect, summary over the three cell lines. The format is cell-based. The conditions noted are these: human (Caco-2, HUVEC); African green monkey (Vero), Caco-2, HUVEC and Vero cells. The essentials: as §1

Consider 12 compounds from publication PMC11250141 (RSC Advances, 2024).

Some results are limits rather than exact numbers.

Consider `CCOc1ccc(/C=C/C(=O)O)cc1OC` [Compound 3a, (E)-3-(4-Ethoxy-3-methoxyphenyl)acrylic acid], for which the “Antioxidant capacity (DPPH), IC50” value in series [1] is 56.50 ± 2.38 µg/mL. In “Cell viability [2]”, the IC50 at 24 h is > 100 µM, the IC50 at 48 h was > 100 µM and the IC50 at 72 h was > 100 µM. For the same compound, in “Cell viability [3]”, the IC50 at 24 h is > 100 µM, the IC50 at 48 h is > 100 µM and the IC50 at 72 h was > 100 µM. Moreover, in the series “Cell viability [4]”, the IC50 at 24 h was > 100 µM, the IC50 at 48 h is > 100 µM and the 50% inhibitory concentration (IC50) at 72 h is > 100 µM.
For `CCCOc1ccc(/C=C/C(=O)O)cc1OC` [Compound 3b, (E)-3-(3-Methoxy-4-propoxyphenyl)acrylic acid], the “Antioxidant capacity (DPPH), IC50” value in series [1] was determined as 90.43 ± 1.63 µg/mL. Besides, in the series “Cell viability [2]”, the IC50 at 24 h is > 100 µM, the IC50 at 48 h was > 100 µM and the IC50 at 72 h was > 100 µM. In “Cell viability [3]”, the IC50 at 24 h is > 100 µM, the IC50 at 48 h is > 100 µM and the IC50 at 72 h was > 100 µM. Further, in “Cell viability [4]”, the 50% inhibitory concentration (IC50) at 24 h is > 100 µM, the IC50 at 48 h was > 100 µM and the IC50 at 72 h is > 100 µM. Besides, in series [5], the “Difference of degradation temperature in comparison to SO at 5% mass loss” value was determined as 35 °C, the “Difference of degradation temperature in comparison to SO at 10% mass loss” value came out at 25 °C, the “Difference of degradation temperature in comparison to SO at 50% mass loss” value was 4 °C and the “T 5 (5% mass loss)” value is 376 °C. Also, in series [5], the “T 10 (10% mass loss)” value amounted to 390 °C, the “T 50 (50% mass loss)” value is 423 °C and the “T onset (decomposition temperature: onset temperature)” value (“T onset” below) stood at 344 °C. In the series “Lipoperoxidation”, the “Reduction in secondary oxidation (TBARS) in comparison with SOcontrol” value (“Reduction in secondary oxidation (TBARS)” for short) is recorded as 5 times and the TBARS value is 8.88 nmol/mL.
On to `CCCCCOc1ccc(/C=C/C(=O)O)cc1OC` [Compound 3c, (E)-3-(3-Methoxy-4-(pentyloxy)phenyl)acrylic acid], for which the “Antioxidant capacity (DPPH), IC50” value in series [1] is >100 µg/mL. Further, in “Cell viability [2]”, the IC50 at 24 h was > 100 µM, the IC50 at 48 h is > 100 µM and the IC50 at 72 h is > 100 µM. In the series “Cell viability [3]”, the IC50 at 24 h is > 100 µM, the IC50 at 48 h was > 100 µM and the IC50 at 72 h was > 100 µM. In addition, in the series “Cell viability [4]”, the IC50 at 24 h was > 100 µM, the IC50 at 48 h is > 100 µM and the IC50 at 72 h was > 100 µM. In addition, in series [5], the “T 5 (5% mass loss)” value is 370 °C, the “T 10 (10% mass loss)” value came out at 386 °C, the “T 50 (50% mass loss)” value turned out to be 424 °C and the “T onset” value amounted to 343 °C. Also, in the series “Lipoperoxidation”, the “Reduction in secondary oxidation (TBARS)” value was 6 times and the TBARS value came to 7.68 nmol/mL. Also, in the series “Lipoperoxidation” (SO + additive), the “TBARS value (level of SO oxidation)” value was found to be 7.68 nmol/L.
For the compound `CCCCCCOc1ccc(/C=C/C(=O)O)cc1OC` [Compound 3d, (E)-3-(4-(Hexyloxy)-3-methoxyphenyl)acrylic acid], the “Antioxidant capacity (DPPH), IC50” value in series [1] is >100 µg/mL. In addition, the half-inhibitory concentration (IC50) at 24 h in “Cell viability [2]”, in the series “Cell viability [3]” and in the series “Cell viability [4]” was > 100 µM throughout. In addition, the IC50 at 48 h in the series “Cell viability [2]”, in “Cell viability [3]” and in “Cell viability [4]” was > 100 µM in each case. The IC50 at 72 h in the series “Cell viability [2]”, in the series “Cell viability [3]” and in the series “Cell viability [4]” was > 100 µM each time.
Consider `CCCCCCCCOc1ccc(/C=C/C(=O)O)cc1OC` [Compound 3e, (E)-3-(3-Methoxy-4-(octyloxy)phenyl)acrylic acid], for which the “Antioxidant capacity (DPPH), IC50” value in series [1] was >100 µg/mL. For the same compound, in “Cell viability [2]”, half-maximal inhibition (IC50 at 24 h) required 90 ± 1.03 µM, the 50% inhibitory concentration (IC50) at 48 h was 53.1 ± 1.02 µM and the IC50 at 72 h was 54.4 ± 1.05 µM. Also, in “Cell viability [3]”, the IC50 at 24 h is > 100 µM, the IC50 at 48 h was > 100 µM and half-maximal inhibition (IC50 at 72 h) was put at 96.2 ± 1.1 µM. In addition, the IC50 in series [6] was < 100 µM. For the same compound, in the series “Cell viability [4]”, the IC50 at 24 h is > 100 µM, the IC50 at 48 h was > 100 µM and the IC50 at 72 h was > 100 µM.
On to `CCCCCCCCCCOc1ccc(/C=C/C(=O)O)cc1OC` [Compound 3f, (E)-3-(4-(Decyloxy)-3-methoxyphenyl)acrylic acid], for which the “Antioxidant capacity (DPPH), IC50” value in series [1] was >100 µg/mL. Also, in “Cell viability [2]”, half-maximal inhibition (IC50 at 24 h) required 55.6 ± 1.05 µM, the IC50 at 48 h was 26.4 ± 1.06 µM and inhibition was half-maximal at 25.4 ± 1.08 µM (IC50 at 72 h). In “Cell viability [3]”, the IC50 at 24 h is > 100 µM, half-maximal inhibition (IC50 at 48 h) required 88.7 ± 1.08 µM and the IC50 at 72 h came out at 76.8 ± 1.08 µM. Also, the IC50 in series [6] is < 100 µM. In addition, in the series “Cell viability [4]”, the IC50 at 24 h is > 100 µM, the IC50 at 48 h was > 100 µM and the IC50 at 72 h was > 100 µM.
With `COc1cc(C(=O)O)cc(OC)c1O` [Compound 4, syringic acid, reference compound], the “Antioxidant capacity (DPPH), IC50” value in series [1] was 4.53 ± 0.19 µg/mL.
With `CCOc1c(OC)cc(C(=O)O)cc1OC` [Compound 5a, 4-Ethoxy-3,5-dimethoxybenzoic acid], in series [1], the “Antioxidant capacity (DPPH), IC50” value is 9.20 ± 0.91 µg/mL. Moreover, the IC50 at 24 h in “Cell viability [2]”, in “Cell viability [3]” and in the series “Cell viability [4]” was > 100 µM in each case. Besides, the IC50 at 48 h in the series “Cell viability [2]”, in “Cell viability [3]” and in “Cell viability [4]” was > 100 µM throughout. The IC50 at 72 h in “Cell viability [2]”, in the series “Cell viability [3]” and in the series “Cell viability [4]” was > 100 µM in each case.
For `CCCOc1c(OC)cc(C(=O)O)cc1OC` [Compound 5b, 3,5-Dimethoxy-4-propoxybenzoic acid], the “Antioxidant capacity (DPPH), IC50” value in series [1] was determined as 11.47 ± 0.58 µg/mL. In addition, in the series “Cell viability [2]”, the IC50 at 24 h was > 100 µM, the IC50 at 48 h is > 100 µM and the IC50 at 72 h is > 100 µM. Further, in the series “Cell viability [3]”, the IC50 at 24 h is > 100 µM, the concentration for half-maximal inhibition (IC50) at 48 h is > 100 µM and the IC50 at 72 h is > 100 µM. Besides, in “Cell viability [4]”, the IC50 at 24 h is > 100 µM, the IC50 at 48 h was > 100 µM and the IC50 at 72 h is > 100 µM. Moreover, in series [5], the “Increase of onset temperature of mass loss (Tonset) in comparison with SO” value came out at 24 °C, the “T 5 (5% mass loss)” value is 364 °C, the “T 10 (10% mass loss)” value was determined as 382 °C and the “T 50 (50% mass loss)” value came to 420 °C. Further, the “T onset” value in series [5] was determined as 305 °C. The “Reduction in secondary oxidation (TBARS)” value in the series “Lipoperoxidation” is recorded as 5 times.
Take `CCCCCCOc1c(OC)cc(C(=O)O)cc1OC` [Compound 5d, 4-(Hexyloxy)-3,5-dimethoxybenzoic acid]: the “Antioxidant capacity (DPPH), IC50” value in series [1] is >100 µg/mL. Further, in “Cell viability [2]”, the IC50 at 24 h is > 100 µM, the IC50 at 48 h is > 100 µM and the half-maximal inhibitory concentration (IC50) at 72 h is > 100 µM. For the same compound, in the series “Cell viability [3]”, the IC50 at 24 h is > 100 µM, the IC50 at 48 h is > 100 µM and the half-inhibitory concentration (IC50) at 72 h was > 100 µM. Also, in the series “Cell viability [4]”, the IC50 at 24 h is > 100 µM, the half-inhibitory concentration (IC50) at 48 h was > 100 µM and the IC50 at 72 h was > 100 µM.
On to `CCCCCCCCOc1c(OC)cc(C(=O)O)cc1OC` [Compound 5e, 3,5-Dimethoxy-4-(octyloxy)benzoic acid], for which the “Antioxidant capacity (DPPH), IC50” value in series [1] is >100 µg/mL. Further, in the series “Cell viability [2]”, the IC50 at 24 h was > 100 µM, the IC50 at 48 h worked out at 55.9 ± 1.06 µM and half-maximal inhibition (IC50 at 72 h) was put at 53.3 ± 1.05 µM. For the same compound, in “Cell viability [3]”, the IC50 at 24 h was > 100 µM, the IC50 at 48 h was > 100 µM and the IC50 at 72 h is > 100 µM. In addition, in series [6], the IC50 is < 100 µM. Moreover, in “Cell viability [4]”, the IC50 at 24 h is > 100 µM, the IC50 at 48 h was > 100 µM and the IC50 at 72 h was > 100 µM.
On to `CCCCCCCCCCOc1c(OC)cc(C(=O)O)cc1OC` [Compound 5f, 4-(Decyloxy)-3,5-dimethoxybenzoic acid], for which the “Antioxidant capacity (DPPH), IC50” value in series [1] was >100 µg/mL. In the series “Cell viability [2]”, this compound yielded an IC50 at 24 h of 47.2 ± 1.04 µM, a half-inhibitory concentration (IC50) at 48 h of 35.4 ± 1.04 µM and an IC50 at 72 h of 29.3 ± 1.09 µM. In addition, in “Cell viability [3]”, the half-maximal inhibitory concentration (IC50) at 24 h was > 100 µM, half-maximal inhibition (IC50 at 48 h) was put at 70 ± 1.06 µM and 62.8 ± 1.07 µM corresponded to half-maximal inhibition (IC50 at 72 h). Further, the IC50 in series [6] is < 100 µM. Further, in “Cell viability [4]”, the IC50 at 24 h is > 100 µM, the IC50 at 48 h was > 100 µM and the IC50 at 72 h was > 100 µM.
